Assay results reported in PubChem BioAssay AID504650 (Molecular Libraries Program, Specialized Chemistry Center, …, 2011).
Active and inactive are the calls of the source.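 The calls were made as follows: active = IC50 at or below 10 µM; inactive = the rest.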

target: Transitional endoplasmic reticulum ATPase (Homo sapiens) (UniProt P55072); experiment: p97 ATPase activity inhibitors, SAR follow-up, biochemical, dose response, round 3 (AID 504650); conditions: purified p97 ATPase, Kinase-Glo luminescence
How it was run: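 Also added: ATP substrate, 500 µM stock; Assay system: human p97 ATPase protein; Buffer or medium: Tris pH 7.4 buffer with MgCl2, EDTA; Signal: Kinase-Glo Plus luminescence measuring residual ATP; Measure: IC50 from fit of percent remaining activity versus compound concentration; Incubation: 10 min room-temperature enzyme–compound preincubation, 30 min 37 °C ATP reaction.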

Transitional endoplasmic reticulum ATPase (Homo sapiens), sequence (P55072 whole entry, looked up): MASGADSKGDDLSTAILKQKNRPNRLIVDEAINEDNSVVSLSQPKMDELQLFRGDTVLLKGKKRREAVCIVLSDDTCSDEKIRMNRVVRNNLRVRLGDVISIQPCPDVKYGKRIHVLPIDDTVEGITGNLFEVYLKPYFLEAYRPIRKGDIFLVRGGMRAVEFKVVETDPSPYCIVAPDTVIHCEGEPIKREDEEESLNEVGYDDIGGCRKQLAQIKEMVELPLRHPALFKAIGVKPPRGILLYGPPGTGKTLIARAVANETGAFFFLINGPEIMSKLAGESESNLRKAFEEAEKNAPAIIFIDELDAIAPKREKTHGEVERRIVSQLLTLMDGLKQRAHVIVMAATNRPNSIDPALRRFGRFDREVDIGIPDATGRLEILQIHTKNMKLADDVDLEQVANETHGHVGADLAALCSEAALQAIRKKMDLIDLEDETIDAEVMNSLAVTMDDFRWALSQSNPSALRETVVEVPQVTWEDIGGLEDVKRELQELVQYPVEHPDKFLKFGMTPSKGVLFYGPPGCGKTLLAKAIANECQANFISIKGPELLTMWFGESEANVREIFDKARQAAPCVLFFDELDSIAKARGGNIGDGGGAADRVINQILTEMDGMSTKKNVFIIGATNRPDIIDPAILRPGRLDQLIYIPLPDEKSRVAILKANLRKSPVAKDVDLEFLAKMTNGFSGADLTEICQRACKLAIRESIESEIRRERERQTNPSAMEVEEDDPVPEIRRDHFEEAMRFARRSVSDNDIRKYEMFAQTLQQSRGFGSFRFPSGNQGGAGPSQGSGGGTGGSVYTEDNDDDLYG

| SMILES | IC50 |
| --- | --- |
| COc1cccc2c(NCc3ccccc3)nc(N3CCNc4ccccc43)nc12 | 0.9 µM |
| Oc1cccc2c(NCc3ccccc3)nc(N3CCOc4ccccc43)nc12 | 1.2 µM |
| COc1cccc2c(NCc3ccccc3)nc(Nc3cccc(Cl)c3)nc12 | 0.5 µM |
| COc1cccc2c(NCc3ccccc3)nc(-n3c(N)nc4c(C)cccc43)nc12 | 0.045 µM |
| COc1cccc2c(NCc3ccccc3)nc(Nc3nc4ccccc4s3)nc12 | 0.5 µM |
| CC(C)Nc1nc(Nc2cccc(Cl)c2)nc2ccccc12 | > 30 µM (inactive) |
| COc1cccc2c(NCc3ccccc3)nc(N3CCOc4ccccc43)nc12 | 0.2 µM |
| COc1cccc2c(NCc3ccccc3)nc(NCC3CCCCC3)nc12 | 5.4 µM |
| COc1cccc2c(NCc3ccccc3)nc(N3CCN(C(C)=O)c4ccccc43)nc12 | 2.7 µM |
| COc1cccc2c(NCc3ccccc3)nc(N3CCOCC3)nc12 | inactive |
| COc1cccc2c(NCc3ccccn3)nc(N3CCOc4ccccc43)nc12 | inactive |
| COc1cccc2c(NCc3ccccc3)nc(-n3c(N)nc4ccccc43)nc12 | 0.11 µM |
| c1ccc2c(c1)OCCN2c1nc(N2CCOc3ccccc32)c2ccccc2n1 | > 30 µM (inactive) |
| COc1cccc2c(NCc3ccccc3)nc(NCc3cncs3)nc12 | inactive |
| Nc1nc2ccccc2n1-c1nccc(NCc2ccccc2)n1 | 2.8 µM |
| COc1cccc2c(NCc3ccccc3)nc(NC(=O)Nc3ccccc3)nc12 | > 30 µM (inactive) |
| CCCCOc1cccc2c(NCc3ccccc3)nc(N3CCOc4ccccc43)nc12 | 2.63 µM |
| COc1cccc2c(NCc3ccccc3)nc(N(C)Cc3ccccc3)nc12 | 7 µM |
| COc1ccc2c(c1)nc(N)n2-c1nc(NCc2ccccc2)c2cccc(OC)c2n1 | 0.48 µM |

| SMILES | IC50 |
| --- | --- |
| COc1ccc(-c2cccc3c(NCc4ccccc4)nc(N4CCOc5ccccc54)nc23)cc1 | 1.1 µM |
| COc1cccc2c(NCc3ccccc3)nc(-n3cnc4ccccc43)nc12 | 3.3 µM |
| COc1cccc2c(NCc3ccccc3)nc(N3CCN(C(C)=O)CC3)nc12 | > 30 µM (inactive) |
| c1ccc(CNc2nc(N3CCOc4ccccc43)nc3c2CCCC3)cc1 | 0.11 µM |
| COc1cccc2c(NCc3ccccc3)nc(Nc3ccccc3O)nc12 | 2.6 µM |
| COc1cccc2c(NCc3ccc(F)cc3)nc(N3CCOc4ccccc43)nc12 | 1.9 µM |
| Nc1nc2ccccc2n1-c1nc(NCc2ccccc2)c2ccccc2n1 | 0.11 µM |
| COc1cccc2c(NCc3ccccc3)nc(N3CCN(C)c4ccccc43)nc12 | 3.1 µM |
| COc1cccc2c(NCc3ccccc3)nc(NCc3cccs3)nc12 | 1.7 µM |
| COc1cccc2c(NCc3ccccc3)nc(-n3c(=O)oc4ccccc43)nc12 | 0.11 µM |
| COc1cccc2c(NCc3ccccc3)nc(Nc3cc(C)cc(F)c3)nc12 | 1.5 µM |
| COc1cccc2c(NCc3ccccc3)nc(-n3c(N)nc4cc(C)c(C)cc43)nc12 | 2 µM |
| COc1cccc2c(NCC3CCCCC3)nc(N3CCOc4ccccc43)nc12 | 7.4 µM |
| c1ccc(CNc2ccnc(N3CCOc4ccccc43)n2)cc1 | 2.9 µM |
| c1ccc(CNc2nc(N3CCc4ccccc4C3)nc3ccccc23)cc1 | inactive |
| c1ccc(CNc2nc(N3CCOc4ccccc43)nc3ccsc23)cc1 | 0.4 µM |
| N#CCOc1cccc2c(NCc3ccccc3)nc(N3CCOc4ccccc43)nc12 | 0.4 µM |
| COc1cccc2c(NCc3ccccn3)nc(N3CCNc4ccccc43)nc12 | > 30 µM (inactive) |
| COc1cccc2c(NCc3ccccc3)nc(-n3c(N)nc4cc(Cl)ccc43)nc12 | 0.7 µM |

| SMILES | IC50 |
| --- | --- |
| COCCOc1cccc2c(NCc3ccccc3)nc(N3CCOc4ccccc43)nc12 | 0.6 µM |
| COc1cccc2c(NCc3ccccc3)nc(-n3c(N)nc4cc(Br)ccc43)nc12 | 0.8 µM |
| COc1cccc2c(NCc3ccccc3)nc(Nc3nc4ccccc4n3C)nc12 | 0.3 µM |
| COc1cccc2c(NCc3ccccc3)nc(Nc3cccc(F)c3)nc12 | 0.52 µM |
| COc1cccc2c(NCc3ccccc3O)nc(N3CCOc4ccccc43)nc12 | 4.6 µM |
| CN(c1ccccc1)c1nc(NCc2ccccc2)c2ccccc2n1 | > 30 µM (inactive) |
| Nc1nc2ccccc2n1-c1nc2c(c(NCc3ccccc3)n1)CCCC2 | 0.05 µM |
| COc1cccc2c(NCc3ccccc3)nc(N3CCN(C)CC3)nc12 | > 30 µM (inactive) |
| COc1cccc2c(NCc3ccccc3)nc(-n3c(N)nc4cc(C)ccc43)nc12 | 0.24 µM |
| CCN(CC)CCOc1cccc2c(NCc3ccccc3)nc(N3CCOc4ccccc43)nc12 | 0.4 µM |
| COc1cccc2c(NCc3ccccc3)nc(NC(C)c3ccccc3)nc12 (stereo unspecified) | inactive |
| OCCOc1cccc2c(NCc3ccccc3)nc(N3CCOc4ccccc43)nc12 | 0.17 µM |
| COc1cccc2c(NCc3ccccc3)nc(-n3c(N)nc4cc(F)ccc43)nc12 | 0.08 µM |
| Clc1ccccc1-c1nc(N2CCCc3ccccc32)c2ccccc2n1 | > 30 µM (inactive) |
| c1ccc(CNc2nc(N3CCOc4ccccc43)nc3c(-c4ccccc4)cccc23)cc1 | 3.5 µM |
| COc1cccc2c(NCc3cccs3)nc(N3CCOc4ccccc43)nc12 | 1.2 µM |
| Cc1nc(N2CCOc3ccccc32)nc(NCc2ccccc2)c1C | 1.1 µM |
| COc1cccc2c(NCc3ccc(O)cc3)nc(N3CCOc4ccccc43)nc12 | 2.4 µM |
